One may read the apparent Kd as a dissociation constant that holds for the conditions of the assay.

Here are results for 48 sequences from the EternaBench riboswitch data.

The series relates to MS2 coat protein. Put plainly: apparent Kd, MS2 coat protein; higher = weaker binding; RNA-MaP array; FMN 200 µM where present. An outline of the steps:
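Binding was read on Illumina sequencing-chip clusters where stalled E. coli RNA polymerase had transcribed each design. A titration of SNAP-549-labelled MS2 coat protein began at 0.7 or 1.5 nM and doubled to 3 µM, once without ligand and once with constant ligand, in 100 mM Tris-HCl pH 7.5, 80 mM KCl, 4 mM MgCl2, BSA, DTT, yeast tRNA and Tween-20. The apparent Kd is the median of filtered per-cluster binding-curve fits, based on green signal normalised to red-channel RNA signal and control-cluster median Fmax.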

[1] abbreviates: designed as: OFF switch for flavin mononucleotide, no ligand.
The mark [2] stands for this setting: ligand present: flavin mononucleotide, designed as: OFF switch for flavin mononucleotide.
Setting [3] is: designed as: ON switch for flavin mononucleotide, no ligand.
The mark [4] stands for this setting: ligand present: flavin mononucleotide, designed as: ON switch for flavin mononucleotide.

On to “CAUUAAUUAAUUAUAUUAAUUAUACAGGAUAUGUAACAUGAGGAUCACCCAUGUAUUCAAUGUAAACAGAAGGGUAUAUCUAGU”, for which the “apparent Kd” value by setting is: under setting [1], 14.6 nM; under setting [2], 13 nM.
For the sequence “GGGCCGGUGGAGAAGGAGCUUACGAAACGUAGGCUAGGAUAUCCACAUGAGGAUCACCCAUGUGGGAAUAUCUGAUUUUCGCAG”, the “apparent Kd” value under setting [1] was found to be 4 nM and the “apparent Kd” value under setting [2] stood at 5.26 nM.
Consider “CAGCACUAUCGAGAGGAUAUGCGGUGAUGGACAUGAGGAUCACCCAUGUUAGCGAUGGCAUCACGGCAGAAGGCUCUGCUGCUGC”, for which the “apparent Kd” value was 15.6 nM under setting [3] and 12.8 nM under setting [4].
The like results for “AAGUCGCACCAGAAGGGUCAACCAAUAAAUUAGACAGGAUAUGGGCGAUAUGUAUGUCGCGACAUGAGGAUCACCCAUGUCCGG” were, in that order, 17.7 nM and 6.08 nM.
Consider “GUAUGAGCGAUAGGAUAUACUGAGAUUGAAUGGGUAGAAGGAUUUCUUGUGGGAAAGACAUGAGGAUCACCCAUGUCACGGACC”, for which the “apparent Kd” value reads like this: under setting [3], 291 nM; under setting [4], 148 nM.
For “AGGGAGGGCGUGGAGGCGGAGGGACGAGAAGGUACACAUGAGGAUCACCCAUGUAGAGUGGGAGGUAAGGAUAUUGGAUGGUGG”, in that order: 101 nM and 66.9 nM.
Regarding “CCAGAGUGAGGAUAUGCAUAAAGGUGCUGUCCCGUGGCUUGACAUGAGGAUCACCCAUGUAGAAGGUGCGUUGU”, the “apparent Kd” value reads like this: under setting [1], 48.7 nM; under setting [2], 40.3 nM.
Turning to “GGAUCAAUAGUCCACAUGAGGAUCACCCAUGUAGUAUUUUACAAGGAUAUGGUGGGACUUCGUGGCCAGAAGGUGUAAAGGAUC”, the “apparent Kd” value runs as follows: under setting [3], 194 nM; under setting [4], 99.7 nM.
The like results for “AUAUCAUACCAAGGAUAUUUAGGACUUGUGUAGACAUGAGGAUCACCCAUGUGGCGUUAGUCACGGGAGAAGGUGGUAUGAUAU” were, in that order, 83 nM and 18.5 nM.
On to “AGGAUGUUAGGAUAUCGGAGAUGCGGGAGGAGGUGGAGGUACGAGAAGGAACAUGAGGAUCACCCAUGUGGAAG”, for which the “apparent Kd” value by setting is: under setting [1], 20.3 nM; under setting [2], 19.9 nM.
The like results for “ACAAAUCGAGGAUAUACAUGAGGAUCACCCAUGUGGAGCCCACUGCGCGGUUCUCAGCGUAGAAGGCGAAAACA” were, in that order, 30.4 nM and 99.9 nM.
For “AUUGAUGUUGAGGAUAUGCUUUUAUUUAUUCUUGCAGAAGGCGAUACAUGAGGAUCACCCAUGUUCAUGGAAGU”, in that order: 40.5 nM and 40.6 nM.
For “AUAUAAUAUCAGGAUAUGACUAGCUUCGGCUAGUCAGAAGGGAUGACAUGAGGAUCACCCAUGUGAUCAUAUAU”, in that order: 35.7 nM and 153 nM.
Take “GGUUGGCGAGGAUAUACAUGAGGAUCACCCAUGUGGUCCUGCGGUGGUUUCGCCCUUUGUAGAAGGCGCGGGUC”: the “apparent Kd” value runs as follows: under setting [1], 40.9 nM; under setting [2], 40.5 nM.
With “GGACGUUACAUCUACAUGAGGAUCACCCAUGUCUCUUGAGAUGAGGAUAUGUAUACGAAUCGUUUAUAGAAGGCAUGUACGUCC”, the “apparent Kd” value reads like this: under setting [3], 39.8 nM; under setting [4], 46.4 nM.
For “UGAUCUAUGUAGAAGGCCCAUAUCUAUAUUUAGGGAGGAUAUACAUGAGGAUCACCCAUGUAUAGAGCGGGUGGACCCGUCACC”, the “apparent Kd” value is 26.7 nM under setting [1] and 62.1 nM under setting [2].
For “UUGGACGUCCUAGGAUAUGUAGGAUAUUCCUACAUGAGGAUCACCCAUGUUGACAUGGAAGAAGGACAGAAGGACGAUGUCCAU”, the “apparent Kd” value runs as follows: under setting [3], 551 nM; under setting [4], 71.3 nM.
With “ACUAGAUGAGGAUAUGCAUAUUUUCGUGUUCUUCUAGAUUAACAUGAGGAUCACCCAUGUAGAAGGCGUCUGGA”, the “apparent Kd” value was determined as 17.8 nM under setting [1] and 26 nM under setting [2].
Regarding “GGGUACAUCGGAGGAUAUCAUGUAAAUACAUGAGGAUCACCCAUGUCGAUGGAGACAUCGGAGAUUGAGAAGGCCGAUGUAACG”, the “apparent Kd” value by setting is: under setting [3], 183 nM; under setting [4], 9.47 nM.
Consider “UCAAUUUUGCGAGGAUAUCGACCAUUCCUCUUUACAUGAGGAUCACCCAUGUACUUAUUCUACAACGAGAAGGCGCUCAUAGUU”, for which the “apparent Kd” value runs as follows: under setting [1], 37.5 nM; under setting [2], 43 nM.
“AGAUUACGAGGAUAUCGAGUUUAGUACAUGAGGAUCACCCAUGUUAUCCAGGUCUCGUUUCGAGAAGGCGUGAUUC”: the “apparent Kd” value by setting is: under setting [1], 256 nM; under setting [2], 92.3 nM.
“GGGUACAGUGAGAAGGUCUGCGGAUUCCUUAACAUGAGGAUCACCCAUGUAGAAGGAUAUCACAGGUAAAGGUCGUCUAACGAU”: the “apparent Kd” value runs as follows: under setting [1], 5.49 nM; under setting [2], 6.82 nM.
For “UCUUAUUGCAAGGAUAUGCAAAUUAUUAUUAAUGCAGAAGGUGCUACAUGAGGAUCACCCAUGUUUCCGGGUUU”, in that order: 45 nM and 161 nM.
For the sequence “GGCUCCGCUCGAGGAUAUAGCUGCAUGUAGUGUCCUGAGGCACAUGAGGAUCACCCAUGUGUAGGCUAGAAGGCGACGGAAGCU”, the “apparent Kd” value under setting [1] was found to be 142 nM and the “apparent Kd” value under setting [2] came out at 176 nM.
For the sequence “UGAGACCUCACAGGAUAUGCUGGACUUUGUCCAGCAGAAGGGUGAAAACAUGAGGAUCACCCAUGUAUGGUCUCCAAAUUUAAG”, the “apparent Kd” value by setting is: under setting [3], 191 nM; under setting [4], 12.7 nM.
For “AAAACAUGAGGAUCACCCAUGUAAAGAACGGUUAAUAGAUGUGAGGAUAUACUAGAAUUUAGGUAGUAGAAGGCACUGGGUACA”, in that order: 21.7 nM and 23.4 nM.
On to “CGUCAUUACUCAGGAUAUGCAUCAUACUUGAGGGCAGAAGGGAGUACAUGAGGAUCACCCAUGUACUAUGGGUGCCUAAGAGGU”, for which the “apparent Kd” value reads like this: under setting [1], 18.7 nM; under setting [2], 101 nM.
For “GCUGUCGCGUGAGGAUAUGGUCUGCAGUGCUGACCAGAAGGCAUGUCGAUAGACAUGAGGAUCACCCAUGUGGUUAGGGCGGCU”, the “apparent Kd” value was 804 nM under setting [3] and 351 nM under setting [4].
Turning to “AAUGUCUGAGGAUAUCGAAUAGUGUACAUGAGGAUCACCCAUGUUUUUAUUAGUAUAUUACGAGAAGGCAGUGGAA”, the “apparent Kd” value under setting [1] worked out at 17.8 nM and the “apparent Kd” value under setting [2] turned out to be 14.8 nM.
The like results for “AAUAAGCUAGGAUAUACAUGAGGAUCACCCAUGUGAGGGCACGGCCGGCGCGUUUCCGGUAGAAGGAGUCAUAA” were, in that order, 34.5 nM and 25.2 nM.
The like results for “AGCUGGAGAGGAUAUACGUGAGUGAUAAAAGUCUGAUAACUACAUGAGGAUCACCCAUGUAGAAGGCUCUGGCA” were, in that order, 66.2 nM and 19.4 nM.
“GGGUACAUCGGAGGAUAUCAUGUAAAUACAUGAGGAUCACCCAUGUCGAUGGAGACAUCGGAGAAUGAGAAGGCCGAUGUACCG”: the “apparent Kd” value runs as follows: under setting [3], 17.6 nM; under setting [4], 5.34 nM.
As to “AAGAGUAGAGGAUAUACAUGAGGAUCACCCAUGUAAUCCAGAUAAGGAAGCAUGUCGUGUAGAAGGCUGCAUGA”, the “apparent Kd” value runs as follows: under setting [1], 15.9 nM; under setting [2], 12.8 nM.
As for “AAGCGAGGGACAGGAUAUGCGGCGGAACUCGCCGCAGAAGGGUCGACAUGAGGAUCACCCAUGUCCUUACGCUCCAAGUAGUGG”, the “apparent Kd” value under setting [3] turned out to be 131 nM and the “apparent Kd” value under setting [4] is 425 nM.
“UGAUACCAAGGAUAUACAUGAGGAUCACCCAUGUCGGACCGAUGUGUCUCCUCCUGCUGUAGAAGGUGGAAAAU”: the “apparent Kd” value under setting [1] is 39.9 nM and the “apparent Kd” value under setting [2] amounted to 55.6 nM.
For “UUUGCAUUCCGAGGAUAUUCUUUUAUUGUCUUCACAUGAGGAUCACCCAUGUGGCGCUUGCGCCGGGAGAAGGCGGUUUGCUUU”, the “apparent Kd” value runs as follows: under setting [3], 23.9 nM; under setting [4], 24.5 nM.
On to “GUAGAACAUGAGGAUCACCCAUGUGAAGACGCAUGAGGAUAUGUCCGUACCUAGCAUACGAUAGAAGGCAUGGUAC”, for which the “apparent Kd” value under setting [3] was 69.2 nM and the “apparent Kd” value under setting [4] turned out to be 88.2 nM.
With “UGAUUCGAGGCUAAGCCUCCAUCACAGGAUAUGCACGAGACAUGAGGAUCACCCAUGUGGCGAAGGCAGAAGGGUGAUACGUCU”, the “apparent Kd” value was 197 nM under setting [3] and 24.6 nM under setting [4].
Consider “AGUGCGUAUGUGAGGAUAUGCUGGUCCUUGGAUCAGCAGAAGGCACAUGAGGAUCACCCAUGUGGUGUCGUACA”, for which the “apparent Kd” value was 342 nM under setting [1] and 24.9 nM under setting [2].
Take “AAUAUAAAGCAGAAGGCCUUAUUACAUGAGGAUCACCCAUGUAAUCGUGGGAGGAUAUGCAUGAUACAACUACGUAUCGUAGCA”: the “apparent Kd” value was determined as 9.33 nM under setting [3] and 5.19 nM under setting [4].
The like results for “GUAGCUUUCCGAGGAUAUUCAGGGCGUGGAUAUACAUGAGGAUCACCCAUGUGGCGGAAGCCUAGGGAGAAGGCGGGCUGCUUC” were, in that order, 47.7 nM and 19 nM.
In the case of “UAAGUUGAGGAGAAGGGAGCACAUGAGGAUCACCCAUGUGGUCCUUUGUGCUCAGGAUAUCCAUGGAGCUCCGUCGCGUUCCAU”, the “apparent Kd” value is 4.49 nM under setting [1] and 3.32 nM under setting [2].
As to “AGAUGUACCUAGGAUAUCCGUCGAAUUGGACUAGGAGAAGGAGGUACAUGAGGAUCACCCAUGUAUGACUCCUG”, the “apparent Kd” value under setting [1] worked out at 10.5 nM and the “apparent Kd” value under setting [2] is 13.1 nM.
The like results for “UUAUAUAGUGUGAGGAUAUGCUGGUCCUUGGAUCAGCAGAAGGCACAUGAGGAUCACCCAUGUAGUUUAUUUUU” were, in that order, 25.4 nM and 144 nM.
For “GGACGACUCAUUAACAUGAGGAUCACCCAUGUCAAAAGACAUGAGGAUAUGGAUCCUAAUUGGAUCCAGAAGGCAUGGUCGUCC”, the “apparent Kd” value under setting [3] amounted to 944 nM and the “apparent Kd” value under setting [4] was 51.8 nM.
For the sequence “GUAGUGUAGUGAGGAUAUACGAGAUCGAUAGAUCGGCGAUCCAUUUAUACAUGAGGAUCACCCAUGUAGAAGGCACUUCACUAC”, the “apparent Kd” value under setting [1] amounted to 6.17 nM and the “apparent Kd” value under setting [2] came out at 51 nM.
Turning to “AACGAGCAGUAGAAGGGAUGUCUACGGACAUGAGGAUCACCCAUGUUGUGACUCCGAAAGGAGCGUCAGGAUAUACUGCUCAAA”, the “apparent Kd” value by setting is: under setting [3], 8.13 nM; under setting [4], 6.15 nM.
For the sequence “AGUUGUAAUACAGGAUAUAUAUUAUUUUUAUUUAUAGAAGGGUAAUCACAUGAGGAUCACCCAUGUAUAUACGAGGAAGAAGAG”, the “apparent Kd” value runs as follows: under setting [3], 291 nM; under setting [4], 329 nM.
